ChEMBL document CHEMBL1136006, “New PET imaging agent for the serotonin transporter: [(18)F]ACF (2-[(2-amino-4-chloro-5-fluorophenyl)thio]-N,N-dimethyl-benzenmethanamine)” (J Med Chem, 2002)

Key:
Rattus norvegicus [1] = assay: Effect of pretreatment with (+)-McN5652 with a dose of 2 mg/kg (i.v.) on specific binding of [18F]ACF in rat brain remainder; dose/g; format: ADME, organism-based; parameters: dose 2 mg/kg, route intravenous; conditions: in vivo, iv
How it was run: (§1)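 Rats pretreated iv with drug (2 mg/kg) or saline 5 min before iv [18F]ACF (50 μCi). Sacrificed 1 h after tracer. Brain regions were dissected, weighed and counted, and % dose/g was calculated against a diluted initial dose. Drug-treated rats were compared with saline controls by ANOVA/Dunnett's test (p<0.05). Three rats per point, average ± SD.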

Rattus norvegicus [2] = assay: Effect of pretreatment with (+)-McN5652 with a dose of 2 mg/kg (i.v.) on specific binding of [18F]ACF in rat brain striatum; format: ADME, organism-based; parameters: dose 2 mg/kg, route intravenous; conditions: in vivo, iv; how it was run: as §1
Rattus norvegicus [3] = assay: Effect of pretreatment with methylphenidate with a dose of 2 mg/kg (i.v.) on specific binding of [18F]ACF in rat brain cerebellum; dose/g; format: ADME, organism-based; parameters: dose 2 mg/kg, route intravenous; conditions: in vivo, iv; how it was run: as §1
Rattus norvegicus [4] = organism: Rattus norvegicus; assay: Organ distribution of [18F]ACF radiolabeled compound in rat kidney after 2 min; format: ADME, organism-based; conditions: in vivo
How it was run: (§2)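 Rats, three per time point, under ether anesthesia; 30 μCi tracer in 0.2 mL saline injected into femoral vein. Sacrificed by cardiac excision under ether at 2, 30, 60, 120 or 240 min. Organs removed, weighed and counted; % dose/organ calculated against counts of 1% of initial dose counted at the same time. Average of three rats ± SD.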

Rattus norvegicus [5] = organism: Rattus norvegicus; assay: Organ distribution of [18F]ACF radiolabeled compound in rat kidney after 30 min; format: ADME, organism-based; conditions: in vivo, 0.5 h; how it was run: as §2
Rattus norvegicus [6] = organism: Rattus norvegicus; assay: Regional brain distribution of [18F]-ACF radiolabeled compound in rat striatum after 240 min; format: ADME, organism-based; conditions: in vivo, 4 h
How it was run: (§3)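 Rats (three per group) under ether anesthesia got 30 μCi tracer in 0.2 mL saline into the femoral vein and were killed by cardiac excision at the stated time. Cortex, striatum, hippocampus, cerebellum, hypothalamus and the rest of brain were dissected, weighed and gamma counted. %dose/g was taken against counts of a diluted initial dose. Regional ratios are each region's %dose/g over cerebellum's. Mean ± SD.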

Rattus norvegicus [7] = organism: Rattus norvegicus; assay: Regional brain distribution of [18F]-ACF radiolabeled compound in rat striatum after 2 min; format: ADME, organism-based; conditions: in vivo; how it was run: as §3
Rattus norvegicus [8] = organism: Rattus norvegicus; assay: Regional brain distribution of [18F]ACF radiolabeled compound in rat hypothalamus after 30 min; format: ADME, organism-based; conditions: in vivo, 0.5 h; how it was run: as §3
Rattus norvegicus [9] = organism: Rattus norvegicus; assay: Regional brain distribution of [18F]ACF radiolabeled compound in rat remainder (rest of brain) after 120 min; format: ADME, organism-based; conditions: in vivo, 2 h; how it was run: as §3
Rattus norvegicus [10] = organism: Rattus norvegicus; assay: Organ distribution of [18F]ACF radiolabeled compound in rat liver after 240 min; format: ADME, organism-based; conditions: in vivo, 4 h; how it was run: as §2
Rattus norvegicus [11] = organism: Rattus norvegicus; assay: Organ distribution of [18F]ACF radiolabeled compound in rat liver after 2 min; format: ADME, organism-based; conditions: in vivo; how it was run: as §2
Rattus norvegicus [12] = organism: Rattus norvegicus; assay: Organ distribution of [18F]-ACF radiolabeled compound in rat lung after 240 min; format: ADME, organism-based; conditions: in vivo, 4 h
How it was run: (§4)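 Under ether anesthesia, 30 μCi no-carrier-added tracer in 0.2 mL saline injected into the femoral vein. Rats killed by cardiac excision at the stated time. Organs were removed, weighed and counted; % dose/organ was calculated against counts of a 1% initial-dose standard. Three rats per time, average ± SD.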

Rattus norvegicus [13] = organism: Rattus norvegicus; assay: Organ distribution of [18F]-ACF radiolabeled compound in rat muscle after 2 min; format: ADME, organism-based, Muscle tissue; conditions: in vivo; how it was run: as §4
Rattus norvegicus [14] = organism: Rattus norvegicus; assay: Organ distribution of [18F]-ACF radiolabeled compound in rat muscle after 30 min; format: ADME, organism-based, Muscle tissue; conditions: in vivo, 0.5 h; how it was run: as §4
Rattus norvegicus [15] = organism: Rattus norvegicus; assay: Organ distribution of [18F]-ACF radiolabeled compound in rat skin after 240 min; format: ADME, organism-based; conditions: in vivo, 4 h; how it was run: as §4
Rattus norvegicus [16] = organism: Rattus norvegicus; assay: Organ distribution of [18F]ACF radiolabeled compound in rat skin after 2 min; format: ADME, organism-based; conditions: in vivo; how it was run: as §2
Rattus norvegicus [17] = organism: Rattus norvegicus; assay: Organ distribution of [18F]-ACF radiolabeled compound in rat skin after 60 min; format: ADME, organism-based; conditions: in vivo, 1 h; how it was run: as §4
Rattus norvegicus [18] = organism: Rattus norvegicus; assay: Organ distribution of [18F]-ACF radiolabeled compound in rat spleen after 30 min; format: ADME, organism-based; conditions: in vivo, 0.5 h; how it was run: as §4
Rattus norvegicus [19] = organism: Rattus norvegicus; assay: Regional brain distribution of [18F]ACF radiolabeled compound in rat cerebellum after 60 min; format: ADME, organism-based; conditions: in vivo, 1 h; how it was run: as §3
Rattus norvegicus [20] = assay: Effect of pretreatment with nisoxatine with a dose of 2 mg/kg (i.v.) on specific binding of [18F]ACF in rat brain striatum; format: ADME, organism-based; parameters: dose 2 mg/kg, route intravenous; conditions: in vivo, iv; how it was run: as §1
Rattus norvegicus [21] = organism: Rattus norvegicus; assay: Organ distribution of [18F]ACF radiolabeled compound in rat blood after 120 min; format: ADME, organism-based; conditions: in vivo, 2 h; how it was run: as §2
Rattus norvegicus [22] = organism: Rattus norvegicus; assay: Regional brain distribution of [18F]ACF radiolabeled compound in rat hippocampus after 120 min; format: ADME, organism-based; conditions: in vivo, 2 h; how it was run: as §3
Rattus norvegicus [23] = organism: Rattus norvegicus; assay: Organ distribution of [18F]ACF radiolabeled compound in rat brain after 240 min; format: ADME, organism-based; conditions: in vivo, 4 h; how it was run: as §2
Rattus norvegicus [24] = organism: Rattus norvegicus; assay: Organ distribution of [18F]ACF radiolabeled compound in rat heart after 120 min; format: ADME, organism-based; conditions: in vivo, 2 h; how it was run: as §2
[25] = target: Sodium-dependent noradrenaline transporter (Homo sapiens, UniProt P23975); assay: In vitro binding affinity in LLC-PK1 cells by Norepinephrine transporter binding assay by using [125I]-IPT as a radioligand; format: cell-based
How it was run: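 LLC-PK1 cell membrane homogenates overexpressing DAT or NET. Incubated with 0.4 nM [125I]IPT and 8–10 competitor concentrations (10^-10 to 10^-5 M) in 50 mM Tris-HCl pH 7.4, 120 mM NaCl, 0.1% BSA for 1 h at room temperature. Nonspecific binding defined with 10 μM CFT. Filtered, gamma-counted, nonlinear regression. Mean ± SEM of three determinations in duplicate.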

Rattus norvegicus [26] = organism: Rattus norvegicus; assay: Ratio of regional brain distribution of [18F]ACF radiolabeled compound in rat hippocampus to that of cerebellum after 120 min; format: ADME, organism-based; conditions: in vivo, 2 h; how it was run: as §3
Rattus norvegicus [27] = organism: Rattus norvegicus; assay: Ratio of regional brain distribution of [18F]-ACF radiolabeled compound in rat hippocampus to that of cerebellum after 240 min; format: ADME, organism-based; conditions: in vivo, 4 h
How it was run: (§5)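 Rats, three per time point, given 30 μCi tracer in 0.2 mL saline into femoral vein under ether anesthesia; killed at 2, 30, 60, 120 or 240 min. Cortex, striatum, hippocampus, cerebellum, hypothalamus and rest of brain dissected, weighed, counted; % dose/g against diluted initial dose, then each region divided by cerebellum. Average of three rats ± SD.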

Rattus norvegicus [28] = assay: Ratio of effect of pretreatment with nisoxatine with a dose of 2 mg/kg (i.v.) on specific binding of [18F]-ACF in rat brain hippocampus to that of cerebellum; format: ADME, organism-based; parameters: dose 2 mg/kg, route intravenous; conditions: in vivo, iv
How it was run: (§6)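 Rats (three per point) pretreated iv with competing drug at 2 mg/kg or saline (control) 5 min before iv [18F]ACF (50 μCi). At 1 h post tracer, brain regions (cortex, striatum, hippocampus, cerebellum, hypothalamus, remainder) dissected, weighed, counted as % dose/g and expressed as ratio to cerebellum. Average ± SD; ANOVA with Dunnett's test vs saline controls, p < 0.05.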

Rattus norvegicus [29] = organism: Rattus norvegicus; assay: Ratio of regional brain distribution of [18F]-ACF radiolabeled compound in rat hippocampus to that of cerebellum after 2 min; format: ADME, organism-based; conditions: in vivo; how it was run: as §5
Rattus norvegicus [30] = organism: Rattus norvegicus; assay: Ratio of regional brain distribution of [18F]ACF radiolabeled compound in rat hippocampus to that of cerebellum after 60 min; format: ADME, organism-based; conditions: in vivo, 1 h; how it was run: as §3
Rattus norvegicus [31] = assay: Ratio of effect of pretreatment with (+)-McN5652 with a dose of 2 mg/kg (i.v.) on specific binding of [18F]ACF in rat brain hypothalamus to that of cerebellum; format: ADME, organism-based; parameters: dose 2 mg/kg, route intravenous; conditions: in vivo, iv; how it was run: as §6
Rattus norvegicus [32] = assay: Ratio of effect of pretreatment with (+)-McN5652 with a dose of 2 mg/kg (i.v.) on specific binding of [18F]ACF in rat brain remainder to that of cerebellum; format: ADME, organism-based; parameters: dose 2 mg/kg, route intravenous; conditions: in vivo, iv; how it was run: as §6
Rattus norvegicus [33] = assay: Ratio of effect of pretreatment with (+)-McN5652 with a dose of 2 mg/kg (i.v.) on specific binding of [18F]ACF in rat brain striatum to that of cerebellum; format: ADME, organism-based; parameters: dose 2 mg/kg, route intravenous; conditions: in vivo, iv; how it was run: as §6

Sequence of Sodium-dependent noradrenaline transporter (P23975 whole entry, looked up): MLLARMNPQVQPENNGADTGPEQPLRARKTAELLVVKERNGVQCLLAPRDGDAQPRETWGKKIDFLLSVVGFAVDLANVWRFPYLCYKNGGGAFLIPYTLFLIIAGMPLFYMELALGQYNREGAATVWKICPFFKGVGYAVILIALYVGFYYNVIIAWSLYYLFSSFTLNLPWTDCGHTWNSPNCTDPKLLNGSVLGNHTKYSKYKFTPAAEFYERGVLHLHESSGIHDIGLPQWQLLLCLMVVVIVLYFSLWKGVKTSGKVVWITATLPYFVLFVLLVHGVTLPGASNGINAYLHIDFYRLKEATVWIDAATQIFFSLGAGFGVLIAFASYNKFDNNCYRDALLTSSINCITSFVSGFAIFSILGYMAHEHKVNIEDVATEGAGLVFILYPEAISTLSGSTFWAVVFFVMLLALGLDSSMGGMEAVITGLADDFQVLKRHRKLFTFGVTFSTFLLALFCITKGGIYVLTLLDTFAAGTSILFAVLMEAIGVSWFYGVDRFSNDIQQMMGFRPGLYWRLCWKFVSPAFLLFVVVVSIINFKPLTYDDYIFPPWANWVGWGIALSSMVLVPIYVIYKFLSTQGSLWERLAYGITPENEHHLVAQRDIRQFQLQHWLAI

For CN(C)Cc1ccccc1Sc1cc(F)c(Cl)cc1N, the Dose/g (Rattus norvegicus [1]) was 0.23%, the Dose/g (Rattus norvegicus [2]) was 0.25% and the Dose/g (Rattus norvegicus [3]) was 0.17%. For the same compound, the Dose/g (Rattus norvegicus [4]) was 6.97 % dose/organ, the Dose/g (Rattus norvegicus [5]) was 2.64 % dose/organ and the Dose/g (Rattus norvegicus [6]) was 0.05%. The Dose/g (Rattus norvegicus [7]) was 1.78%, the Dose/g (Rattus norvegicus [8]) was 0.85% and the Dose/g (Rattus norvegicus [9]) was 0.12%. It also gave a Dose/g (Rattus norvegicus [10]) of 3.55 % dose/organ, a Dose/g (Rattus norvegicus [11]) of 9.41 % dose/organ and a Dose/g (Rattus norvegicus [12]) of 0.15 % dose/organ. For the same compound, the Dose/g (Rattus norvegicus [13]) was 14.3 % dose/organ, the Dose/g (Rattus norvegicus [14]) was 10.7 % dose/organ and the Dose/g (Rattus norvegicus [15]) was 1.53 % dose/organ. For the same compound, the Dose/g (Rattus norvegicus [16]) was 4.76 % dose/organ, the Dose/g (Rattus norvegicus [17]) was 5.97 % dose/organ and the Dose/g (Rattus norvegicus [18]) was 0.29 % dose/organ. The Dose/g (Rattus norvegicus [19]) was 0.15%, the Dose/g (Rattus norvegicus [20]) was 0.47% and the Dose/g (Rattus norvegicus [21]) was 3.2 % dose/organ. For the same compound, the Dose/g (Rattus norvegicus [22]) was 0.14%, the Dose/g (Rattus norvegicus [23]) was 0.06 % dose/organ and the Dose/g (Rattus norvegicus [24]) was 0.06 % dose/organ. The Ki [25] was 650 nM, the Ratio (Rattus norvegicus [26]) was 2.67 and the Ratio (Rattus norvegicus [27]) was 1.99. It also gave a Ratio (Rattus norvegicus [28]) of 2.44, a Ratio (Rattus norvegicus [29]) of 1.24 and a Ratio (Rattus norvegicus [30]) of 2.91. For the same compound, the Ratio (Rattus norvegicus [31]) was 1.36, the Ratio (Rattus norvegicus [32]) was 1.37 and the Ratio (Rattus norvegicus [33]) was 1.48.
